Source: PubChem (several laboratories)
DAGLB inhibitor: diacylglycerol lipase beta (human) inhibition; Q8NCG7; HEK293T DAGLB membrane lysate, EnzChek fluorogenic substrate; inhibition, % at 5.17 µM; 0.059% of 340,000 active; AID 504411; in the data active means inhibition above about 34%
Target sequence (Q8NCG7 whole entry, looked up): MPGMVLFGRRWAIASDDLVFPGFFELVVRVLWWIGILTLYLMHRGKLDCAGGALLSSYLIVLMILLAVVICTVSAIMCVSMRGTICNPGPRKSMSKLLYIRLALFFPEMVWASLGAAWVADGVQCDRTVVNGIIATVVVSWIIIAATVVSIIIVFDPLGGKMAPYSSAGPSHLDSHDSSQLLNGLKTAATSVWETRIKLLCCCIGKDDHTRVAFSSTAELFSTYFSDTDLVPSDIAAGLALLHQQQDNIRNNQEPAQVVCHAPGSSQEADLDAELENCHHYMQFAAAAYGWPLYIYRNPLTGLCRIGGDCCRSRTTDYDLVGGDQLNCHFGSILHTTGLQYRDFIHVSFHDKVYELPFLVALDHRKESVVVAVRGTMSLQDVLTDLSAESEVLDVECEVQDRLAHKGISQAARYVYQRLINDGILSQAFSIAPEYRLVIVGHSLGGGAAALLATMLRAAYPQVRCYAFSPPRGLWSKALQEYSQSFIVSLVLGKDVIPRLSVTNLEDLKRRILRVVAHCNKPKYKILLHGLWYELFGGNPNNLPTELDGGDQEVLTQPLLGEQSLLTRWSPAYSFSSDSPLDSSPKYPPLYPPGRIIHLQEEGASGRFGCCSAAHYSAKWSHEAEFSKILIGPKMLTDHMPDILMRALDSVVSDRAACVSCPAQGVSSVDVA
MPTP inh: blocks calcium-induced mitochondrial swelling; inhibition, % at 10 µM; isolated mouse mitochondria, Ca2+ swelling absorbance, 30 min; 1.4% of 360,000 active;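 active means inhibition of 50% or more, scaled per plate between neutral and stimulator controls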
TAAR1 antag: antagonists of human TAAR1; Q96RJ0; CHO RD-HGA16 TAAR1, Fluo-8 calcium fluorescence, antagonist; inhibition, % at 3 µM; 1.5% of 360,000 active; AID 624466;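 active means inhibition above a per-plate cutoff, the mean inhibition of test compounds on that plate plus 3 SD, cut at about 49% in these data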
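Assay system: RD-HGA16 CHO cells with stable hTAAR1 and Gα16 / Reagent: EC80 β-phenethylamine stimulus / Doses: 3 µM, single point / Timing: dye loading 75 min at 37 °C, then 30 min room temperature / Measured by: Fluo-8 intracellular calcium dye fluorescence, real-time kinetic reads / Controls: vehicle wells and EC80 agonist wells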
TAAR1 agonist: human TAAR1 agonism | CHO RD-HGA16 TAAR1, Fluo-8 calcium fluorescence; vehicle wells 0%, saturating PEA agonist 100% | activation, % at 3 µM | 0.99% of 360,000 active;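 active means activation above the mean activation of all test compounds in the run plus 3 SD, cut at about 38% in these data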
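Signal – calcium-sensitive Fluo-8 signal, excitation 470-495, emission 515-575 nm · System – RD-HGA16 (CHO) cells co-expressing Gα16 and hTAAR1 · Incubation – 17-24 h seeding, 75 min 37 °C dye, 30 min RT · Compound dosing – 3 µM single concentration · Repeats – no replicates (n 1)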
GPR7 antag: human neuropeptides B/W receptor 1 antagonism. P48145. GPR7-expressing cells, fluorescence antagonist assay. inhibition, % at 4.4 µM. 1.1% of 290,000 active; in the data active means inhibition above about 16%, passing the limit was not always enough;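 further: cells stimulated with the agonist NPW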
TAAR1 ag conf: confirmation of human TAAR1 agonists; activation, % at 3 µM; CHO RD-HGA16 TAAR1, Fluo-8 calcium fluorescence; scaled: DMSO 0%, maximal phenethylamine 100%; shares compounds with TAAR1 agonist; 82% of 2,400 active;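 active means activation above a cutoff set at the run's mean compound activation plus 3 SD, cut at about 39% in these data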
Ga16 nonsel ag: nonselective agonist in parental cells, TAAR1 agonist counter-screen. shares compounds with TAAR1 agonist. CHO-Ga16 parental, Fluo-8 calcium fluorescence; normalized to maximal ATP response, DMSO zero. activation, % at 3 µM. 50% of 2,400 active. AID 651787;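 active means activation above the run cutoff, the mean activation over all tested wells plus 3 SD, cut at about 12% in these data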
TAAR1 desensitize: counter-screen for human TAAR1 agonists: agonists that desensitize TAAR1. shares compounds with TAAR1 agonist. CHO RD-HGA16 hTAAR1, Fluo-8 calcium, beta-PEA response inhibition. inhibition, % at 3 µM. 46% of 2,400 active. AID 651951;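 active means inhibition above the run cutoff, the mean inhibition of all test compounds plus 3 SD, cut at about 49% in these data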;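 further: beta-PEA stimulus applied at its EC80; loss of beta-PEA calcium signal after compound pretreatment read as receptor desensitization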
Ga16 nonsel ant: nonselective Ga16 antagonism, counter-screen. shares compounds with TAAR1 agonist. CHO-Ga16 ATP-induced calcium, Fluo-8 fluorescence. inhibition, % at 3 µM. 39% of 2,400 active. AID 651952;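 active means inhibition above the plate's mean compound inhibition plus 3 SD, computed per plate, cut at about 22% in these data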
Each line names hits and unclear results; the compound was inactive in the other large screens (follow-up assays come after a bar, where shown). Shown are actives, neighbours in structure and some others; about 4% of the full set was active somewhere.

COC(=O)C[C@@H]1C[C@H]2c3cc(N(C)C)ccc3O[C@H]2[C@H](CO)O1	none (no result: TAAR1 antag, TAAR1 agonist, GPR7 antag)
FC(F)(F)c1cc(CCN2CCNC[C@@H]2c2ccccc2)cc(C(F)(F)F)c1	TAAR1 agonist 44.9 (no result: GPR7 antag) | TAAR1 ag conf inactive | Ga16 nonsel ag inactive | TAAR1 desensitize inactive | Ga16 nonsel ant inactive
CCOc1ccc(NS(=O)(=O)c2ccc(C(=O)N3CCCCC3)cc2)cc1	TAAR1 agonist 67 | TAAR1 ag conf 66 | Ga16 nonsel ag 45 | TAAR1 desensitize inactive | Ga16 nonsel ant 35
COCCCNC(=O)c1nnn2c1nc(N)c1cc(Cl)ccc12	none (no result: DAGLB inhibitor, MPTP inh, GPR7 antag)
Cn1nc(C(=O)OCc2ccccc2F)c2ccccc2c1=O	TAAR1 antag 94.0, TAAR1 agonist 431.5 | TAAR1 ag conf inactive | Ga16 nonsel ag inactive | TAAR1 desensitize inactive | Ga16 nonsel ant 27.8
O=C(COC(=O)c1ccc2c(c1)C(=O)N(CCc1ccccc1)C2=O)Nc1ccc(OC(F)F)cc1	none
CCN1C(N(C)CCc2cccs2)=N[C@@H](c2ccccc2)C(C(=O)OC)=C1C	TAAR1 agonist 68 | TAAR1 ag conf 74 | Ga16 nonsel ag inactive | TAAR1 desensitize inactive | Ga16 nonsel ant inactive
COc1ccc(/C=C/c2cc[n+](C(=O)Cc3ccccc3)cc2)cc1	TAAR1 agonist 46.6 | TAAR1 ag conf 69.9 | Ga16 nonsel ag inactive | TAAR1 desensitize inactive | Ga16 nonsel ant inactive
Cc1cccc(NC(=O)Nc2nnc([C@H]3C[C@H](O)[C@@H](CO)O3)s2)c1	none (no result: DAGLB inhibitor, GPR7 antag)
CC1(C)CCCN(C(=O)c2coc(=O)c(Br)c2)C1	TAAR1 antag 76, TAAR1 agonist 79 | TAAR1 ag conf 100 | Ga16 nonsel ag inactive | TAAR1 desensitize 95 | Ga16 nonsel ant inactive
CCCNC(=O)c1cc(-c2ccc3c(c2)OCO3)on1	none
O=C(/C=C(\Nc1cccc(Cl)c1F)c1ccccc1)c1ccccc1	none (no result: DAGLB inhibitor, MPTP inh, GPR7 antag)
O=S1(=O)c2ccc(Br)cc2OC2CCCC[C@@H]2N1Cc1ccccc1 (some centres undefined)	none (no result: DAGLB inhibitor, MPTP inh, GPR7 antag)
COc1cc(/C=c2\s/c(=C(/C#N)C(=O)N3CCCC3)n(-c3ccccc3)c2=O)ccc1O	TAAR1 antag 76, TAAR1 agonist 75 | TAAR1 ag conf inactive | Ga16 nonsel ag 34 | TAAR1 desensitize 64 | Ga16 nonsel ant 54
Oc1ccccc1N1CCN(c2nnnn2-c2ccccc2)CC1	none
CN(CCNC(=O)c1cn(C)c2ccc(S(=O)(=O)N(C)C)cc2c1=O)CCc1ccccc1	TAAR1 agonist 44 | TAAR1 ag conf 55 | Ga16 nonsel ag inactive | TAAR1 desensitize inactive | Ga16 nonsel ant inactive
CNC[C@H](CC1CCCCC1)NC[C@H](Cc1ccccc1)NCCC12CC3CC(CC(C3)C1)C2	TAAR1 agonist 56 | TAAR1 ag conf 94 | Ga16 nonsel ag 81 | TAAR1 desensitize 81 | Ga16 nonsel ant 89
CC(O)[C@H]1CNCCN1CCc1cccc(F)c1 (some centres undefined)	TAAR1 agonist 74 (no result: GPR7 antag) | TAAR1 ag conf 67 | Ga16 nonsel ag inactive | TAAR1 desensitize inactive | Ga16 nonsel ant inactive
Clc1ccc(OCCNCCc2ccccc2)cc1	TAAR1 agonist 80.5 | TAAR1 ag conf 91.8 | Ga16 nonsel ag inactive | TAAR1 desensitize 75.3 | Ga16 nonsel ant inactive
Cc1nc(C(N)=O)c(N)n1CCc1ccccc1	TAAR1 antag 72, TAAR1 agonist 98 | TAAR1 ag conf 70 | Ga16 nonsel ag inactive | TAAR1 desensitize inactive | Ga16 nonsel ant inactive
CCc1ccc(CNC(=O)c2cc3c(C)nc4ccccc4c3o2)cc1	none
CCc1ccc(OCCNC(=O)c2cc(SC)ccc2Cl)cc1	none
O=C(c1ccccc1)N(c1ccccc1)c1ccccc1O	none (no result: GPR7 antag)
CCN(CC)c1ccc(/C=C2/SC(=O)N(C(C)C)C2=O)o1	TAAR1 antag 54, TAAR1 agonist 73 | TAAR1 ag conf 69 | Ga16 nonsel ag 73 | TAAR1 desensitize 64 | Ga16 nonsel ant 68
CCOC(=O)c1cn(Cc2ccccc2)c(C(=O)OC(C)(C)C)c1O	TAAR1 antag 68, TAAR1 agonist 82 (no result: GPR7 antag) | TAAR1 ag conf 73 | Ga16 nonsel ag 56 | TAAR1 desensitize 70 | Ga16 nonsel ant 57
O=C(Cc1ccc(Cl)cc1)NC(=S)Nc1ccccc1N1CCOCC1	TAAR1 antag 52, TAAR1 agonist 65 | TAAR1 ag conf 72 | Ga16 nonsel ag 44 | TAAR1 desensitize 57 | Ga16 nonsel ant 34
O=C(O)C1C2CCC(C2)C1C(=O)NCCc1cccc(Cl)c1 (centres undefined)	TAAR1 antag 86, TAAR1 agonist 76 | TAAR1 ag conf 88 | Ga16 nonsel ag inactive | TAAR1 desensitize 73 | Ga16 nonsel ant inactive
Cc1nc([N+](=O)[O-])cn1CC(Cl)Cn1cc([N+](=O)[O-])nc1C	none (no result: DAGLB inhibitor, MPTP inh, GPR7 antag)
CC(C)(C)c1ccc(CC(=O)N2CCC2(C)C(=O)NS(=O)(=O)c2ccc(Cl)s2)cc1 (centres undefined)	none (no result: DAGLB inhibitor, GPR7 antag)
O=C(CNCCc1ccccc1)Nc1ccc(C(=O)N2CCCCC2)cc1	TAAR1 agonist 46 | TAAR1 ag conf 69 | Ga16 nonsel ag inactive | TAAR1 desensitize inactive | Ga16 nonsel ant inactive
CCN(c1ccccc1)S(=O)(=O)c1ccc(C(=O)NCC(c2ccccc2OC)N2CCCC2)cc1 (centres undefined)	TAAR1 agonist 46 (no result: GPR7 antag) | TAAR1 ag conf 60 | Ga16 nonsel ag 13 | TAAR1 desensitize inactive | Ga16 nonsel ant 25
COc1cccc(-c2nc(CS(=O)(=O)CC(=O)NCCc3ccccc3)c(C)o2)c1	TAAR1 agonist 71 | TAAR1 ag conf 94 | Ga16 nonsel ag 21 | TAAR1 desensitize 67 | Ga16 nonsel ant inactive
O=C(O)C1C2CCC(C2)C1C(=O)NCCC1=CCCCC1 (centres undefined)	TAAR1 antag 85, TAAR1 agonist 80 | TAAR1 ag conf 94 | Ga16 nonsel ag inactive | TAAR1 desensitize 77 | Ga16 nonsel ant inactive
O=C(O)C(=Cc1ccccc1[N+](=O)[O-])c1ccc2c(c1)OCO2	none (no result: GPR7 antag)
N#CCc1ccc(OCCCN2CCC(C(O)(c3ccccc3)c3ccccc3)CC2)cc1	none (no result: DAGLB inhibitor, GPR7 antag)
COc1ccccc1C/C(N)=N/OC(=O)COc1cccc2ccccc12	none
Cc1ccccc1-c1nc(CS(=O)(=O)CC(=O)NCCc2ccccc2)c(C)o1	TAAR1 agonist 72 | TAAR1 ag conf 76 | Ga16 nonsel ag inactive | TAAR1 desensitize 63 | Ga16 nonsel ant inactive
CC1=CC(=O)C(C(C)=Nc2cccc(Cl)c2)C(=O)O1 (centres undefined)	none (no result: GPR7 antag)
